Laboratory results: ChEMBL document CHEMBL1255475, “Mutant prevention concentrations of four carbapenems against gram-negative rods” (2010)
≈ marks a conversion by molar mass, not a printed value.

Assays:
Type in all cases: functional
Klebsiella pneumoniae [1] = assay: Antibacterial activity against beta-lactamase-positive ESBL-negative Klebsiella pneumoniae E479 incubated up to 7 days by agar dilution method; conditions: E479, 168 h
Outline: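 MPC determination: overnight cultures on blood trypticase soy agar at 35°C in air were resuspended in 0.9% saline, and CFU were counted on drug-free Mueller-Hinton agar. […] Growth was retested by agar dilution to confirm mutants. MPC was the lowest concentration preventing resistant-mutant growth.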

Escherichia coli [2] = assay: Antibacterial activity against beta-lactamase-negative Escherichia coli E409 […] by agar dilution method
Escherichia coli [3] = assay: Antibacterial activity against beta-lactamase-negative Escherichia coli E350 assessed as mutant prevention concentration after overnight incubation
Klebsiella pneumoniae [4] = assay: Antibacterial activity against beta-lactamase-positive ESBL-positive Klebsiella pneumoniae E476 assessed as mutant prevention concentration after overnight incubation
Outline: (§1)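 Overnight growth on blood trypticase soy agar (35°C, air) was resuspended in 0.9% saline and counted on drug-free Mueller-Hinton agar. […] Colonies were retested by agar dilution to confirm mutants. MPC was the lowest concentration preventing resistant-mutant growth.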

Klebsiella pneumoniae [5] = assay: Antibacterial activity against beta-lactamase-positive ESBL-negative Klebsiella pneumoniae E479 assessed as mutant prevention concentration after overnight incubation; outline: as §1
Escherichia coli [6] = assay: Antibacterial activity against beta-lactamase-negative Escherichia coli E409 assessed as mutant prevention concentration after overnight incubation
Klebsiella pneumoniae [7] = assay: Antibacterial activity against beta-lactamase-negative Klebsiella pneumoniae E359 assessed as mutant prevention concentration after overnight incubation
Klebsiella pneumoniae [8] = assay: Antibacterial activity against beta-lactamase-positive ESBL-positive Klebsiella pneumoniae E476 incubated up to 7 days by agar dilution method; conditions: E476, 168 h
Klebsiella pneumoniae [9] = assay: Antibacterial activity against beta-lactamase-positive ESBL-positive Klebsiella pneumoniae E478 assessed as mutant prevention concentration after overnight incubation; outline: as §1
Escherichia coli [10] = assay: Antibacterial activity against beta-lactamase-negative Escherichia coli E345 assessed as mutant prevention concentration after overnight incubation
Escherichia coli [11] = assay: Antibacterial activity against beta-lactamase-positive ESBL-positive Escherichia coli E458 incubated up to 7 days by agar dilution method; conditions: E458, 168 h
Outline: (§2)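 MIC by CLSI agar dilution, with quality-control strains in each run. Beta-lactamase status was set by 30 μg cefazolin Kirby-Bauer disk diffusion. ESBL status was set by cefotaxime and ceftazidime disks (30 μg) with and without clavulanic acid (10 μg).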

Klebsiella pneumoniae [12] = assay: Antibacterial activity against beta-lactamase-positive ESBL-negative Klebsiella pneumoniae E477 assessed as mutant prevention concentration after overnight incubation; outline: as §1
Escherichia coli [13] = assay: Antibacterial activity against beta-lactamase-positive ESBL-negative Escherichia coli E483 assessed as mutant prevention concentration after overnight incubation; outline: as §1
Escherichia coli [14] = assay: Antibacterial activity against beta-lactamase-positive ESBL-positive Escherichia coli E452 incubated up to 7 days by agar dilution method; conditions: E452, 168 h; outline: as §2
Klebsiella pneumoniae [15] = assay: Antibacterial activity against beta-lactamase-positive ESBL-negative Klebsiella pneumoniae E473 assessed as mutant prevention concentration after overnight incubation; outline: as §1
Klebsiella pneumoniae [16] = assay: Antibacterial activity against beta-lactamase-positive ESBL-negative Klebsiella pneumoniae E477 incubated up to 7 days by agar dilution method; conditions: E477, 168 h
Klebsiella pneumoniae [17] = assay: Antibacterial activity against beta-lactamase-negative Klebsiella pneumoniae E357 assessed as mutant prevention concentration after overnight incubation
Escherichia coli [18] = assay: Antibacterial activity against beta-lactamase-negative Escherichia coli E347 incubated up to 7 days by agar dilution method; conditions: E347, 168 h
Klebsiella pneumoniae [19] = assay: Antibacterial activity against beta-lactamase-negative Klebsiella pneumoniae E360 incubated up to 7 days by agar dilution method; conditions: E360, 168 h
Escherichia coli [20] = assay: Antibacterial activity against beta-lactamase-positive ESBL-positive Escherichia coli E450 assessed as mutant prevention concentration after overnight incubation; outline: as §1
Escherichia coli [21] = assay: Antibacterial activity against beta-lactamase-positive ESBL-positive Escherichia coli E446 assessed as mutant prevention concentration after overnight incubation; outline: as §1
Escherichia coli [22] = assay: Antibacterial activity against beta-lactamase-negative Escherichia coli E344 assessed as mutant prevention concentration after overnight incubation
Klebsiella pneumoniae [23] = assay: Antibacterial activity against beta-lactamase-positive ESBL-negative Klebsiella pneumoniae E474 assessed as mutant prevention concentration after overnight incubation; outline: as §1
Escherichia coli [24] = assay: Antibacterial activity against beta-lactamase-positive ESBL-positive Escherichia coli E450 incubated up to 7 days by agar dilution method; conditions: E450, 168 h; outline: as §2
Escherichia coli [25] = assay: Antibacterial activity against beta-lactamase-positive ESBL-negative Escherichia coli E483 […] by agar dilution method
Klebsiella pneumoniae [26] = assay: Antibacterial activity against beta-lactamase-negative Klebsiella pneumoniae E358 assessed as mutant prevention concentration after overnight incubation
Escherichia coli [27] = assay: Antibacterial activity against beta-lactamase-negative Escherichia coli E347 assessed as mutant prevention concentration after overnight incubation
Klebsiella pneumoniae [28] = assay: Antibacterial activity against beta-lactamase-positive ESBL-positive Klebsiella pneumoniae E457 incubated up to 7 days by agar dilution method; conditions: E457, 168 h; outline: as §2
Escherichia coli [29] = assay: Antibacterial activity against beta-lactamase-negative Escherichia coli E425 assessed as mutant prevention concentration after overnight incubation
Escherichia coli [30] = assay: Antibacterial activity against beta-lactamase-positive ESBL-positive Escherichia coli E465 incubated up to 7 days by agar dilution method; conditions: E465, 168 h; outline: as §2
Escherichia coli [31] = assay: Antibacterial activity against beta-lactamase-negative Escherichia coli E424 assessed as mutant prevention concentration after overnight incubation
Escherichia coli [32] = assay: Antibacterial activity against beta-lactamase-positive ESBL-positive Escherichia coli E452 assessed as mutant prevention concentration after overnight incubation; outline: as §1
Escherichia coli [33] = assay: Antibacterial activity against beta-lactamase-positive ESBL-negative Escherichia coli E437 assessed as mutant prevention concentration after overnight incubation; outline: as §1
Klebsiella pneumoniae [34] = assay: Antibacterial activity against beta-lactamase-positive ESBL-negative Klebsiella pneumoniae E473 incubated up to 7 days by agar dilution method; conditions: E473, 168 h
Pseudomonas aeruginosa [35] = assay: Antibacterial activity against Pseudomonas aeruginosa P341 assessed as mutant prevention concentration after overnight incubation
Pseudomonas aeruginosa [36] = assay: Antibacterial activity against Pseudomonas aeruginosa P340 assessed as mutant prevention concentration after overnight incubation
Pseudomonas aeruginosa [37] = assay: Antibacterial activity against Pseudomonas aeruginosa P363 assessed as mutant prevention concentration after overnight incubation
Pseudomonas aeruginosa [38] = assay: Antibacterial activity against Pseudomonas aeruginosa P369 assessed as mutant prevention concentration after overnight incubation
Acinetobacter baumannii [39] = assay: Antibacterial activity against Acinetobacter baumannii A885 assessed as mutant prevention concentration after overnight incubation
Pseudomonas aeruginosa [40] = assay: Antibacterial activity against Pseudomonas aeruginosa P365 assessed as mutant prevention concentration after overnight incubation
Acinetobacter baumannii [41] = assay: Antibacterial activity against Acinetobacter baumannii A910 assessed as mutant prevention concentration after overnight incubation
Acinetobacter baumannii [42] = assay: Antibacterial activity against Acinetobacter baumannii A897 assessed as mutant prevention concentration after overnight incubation
Pseudomonas aeruginosa [43] = assay: Antibacterial activity against Pseudomonas aeruginosa P370 assessed as mutant prevention concentration after overnight incubation
Acinetobacter baumannii [44] = assay: Antibacterial activity against Acinetobacter baumannii A884 assessed as mutant prevention concentration after overnight incubation
Acinetobacter baumannii [45] = assay: Antibacterial activity against Acinetobacter baumannii A894 assessed as mutant prevention concentration after overnight incubation

Compound: C[C@@H](O)[C@H]1C(=O)N2C(C(=O)O)=C(S[C@@H]3CN[C@H](C(=O)Nc4cccc(C(=O)O)c4)C3)[C@H](C)[C@H]12
- MIC (Klebsiella pneumoniae [1]): 8 µg/mL (≈ 16.8 µM)
- MIC (Escherichia coli [2]): 0.016 µg/mL (≈ 0.0336 µM)
- MPC (Escherichia coli [3]): 0.03 µg/mL
- MPC (Klebsiella pneumoniae [4]): 32 µg/mL
- MPC (Klebsiella pneumoniae [5]): 64 µg/mL
- MPC (Escherichia coli [6]): 0.125 µg/mL
- MPC (Klebsiella pneumoniae [7]): 0.03 µg/mL
- MIC (Klebsiella pneumoniae [8]): 8 µg/mL (≈ 16.8 µM)
- MPC (Klebsiella pneumoniae [9]): 16 µg/mL
- MPC (Escherichia coli [10]): 0.03 µg/mL
- MIC (Escherichia coli [11]): 0.03 µg/mL (≈ 0.0631 µM)
- MPC (Klebsiella pneumoniae [12]): 32 µg/mL
- MPC (Escherichia coli [13]): 64 µg/mL
- MIC (Escherichia coli [14]): 0.03 µg/mL (≈ 0.0631 µM)
- MPC (Klebsiella pneumoniae [15]): 32 µg/mL
- MIC (Klebsiella pneumoniae [16]): 8 µg/mL (≈ 16.8 µM)
- MPC (Klebsiella pneumoniae [17]): 0.03 µg/mL
- MIC (Escherichia coli [18]): 0.008 µg/mL (≈ 0.0168 µM)
- MIC (Klebsiella pneumoniae [19]): 0.008 µg/mL (≈ 0.0168 µM)
- MPC (Escherichia coli [20]): 1 µg/mL
- MPC (Escherichia coli [21]): 1 µg/mL
- MPC (Escherichia coli [22]): 0.03 µg/mL
- MPC (Klebsiella pneumoniae [23]): 32 µg/mL
- MIC (Escherichia coli [24]): 0.03 µg/mL (≈ 0.0631 µM)
- MIC (Escherichia coli [25]): 4 µg/mL (≈ 8.41 µM)
- MPC (Klebsiella pneumoniae [26]): 0.03 µg/mL
- MPC (Escherichia coli [27]): 0.03 µg/mL
- MIC (Klebsiella pneumoniae [28]): 0.03 µg/mL (≈ 0.0631 µM)
- MPC (Escherichia coli [29]): 0.03 µg/mL
- MIC (Escherichia coli [30]): 0.25 µg/mL (≈ 0.526 µM)
- MPC (Escherichia coli [31]): 0.06 µg/mL
- MPC (Escherichia coli [32]): 0.25 µg/mL
- MPC (Escherichia coli [33]): 0.125 µg/mL
- MIC (Klebsiella pneumoniae [34]): 8 µg/mL (≈ 16.8 µM)

Compound: C[C@@H](O)[C@H]1C(=O)N2C(C(=O)O)=C(S[C@@H]3CN[C@H](CNS(N)(=O)=O)C3)[C@H](C)[C@H]12 [DORIPENEM]
- MIC (Klebsiella pneumoniae [1]): 4 µg/mL (≈ 9.51 µM)
- MIC (Escherichia coli [2]): 0.03 µg/mL (≈ 0.0713 µM)
- MPC (Escherichia coli [3]): 0.125 µg/mL
- MPC (Klebsiella pneumoniae [4]): 8 µg/mL
- MPC (Klebsiella pneumoniae [5]): >64 µg/mL
- MPC (Escherichia coli [6]): 0.125 µg/mL
- MPC (Klebsiella pneumoniae [7]): 0.125 µg/mL
- MIC (Klebsiella pneumoniae [8]): 2 µg/mL (≈ 4.76 µM)
- MPC (Klebsiella pneumoniae [9]): >64 µg/mL
- MPC (Pseudomonas aeruginosa [35]): 8 µg/mL
- MPC (Escherichia coli [10]): 0.06 µg/mL
- MIC (Escherichia coli [11]): 0.03 µg/mL (≈ 0.0713 µM)
- MPC (Klebsiella pneumoniae [12]): >64 µg/mL
- MPC (Escherichia coli [13]): 2 µg/mL
- MPC (Pseudomonas aeruginosa [36]): 1 µg/mL
- MIC (Escherichia coli [14]): 0.03 µg/mL (≈ 0.0713 µM)
- MPC (Klebsiella pneumoniae [15]): 8 µg/mL
- MIC (Klebsiella pneumoniae [16]): 2 µg/mL (≈ 4.76 µM)
- MPC (Klebsiella pneumoniae [17]): 0.125 µg/mL
- MPC (Pseudomonas aeruginosa [37]): 4 µg/mL
- MPC (Pseudomonas aeruginosa [38]): 2 µg/mL
- MIC (Escherichia coli [18]): 0.03 µg/mL (≈ 0.0713 µM)
- MIC (Klebsiella pneumoniae [19]): 0.06 µg/mL (≈ 0.143 µM)
- MPC (Acinetobacter baumannii [39]): 8 µg/mL
- MPC (Escherichia coli [20]): 0.125 µg/mL
- MPC (Escherichia coli [21]): 0.125 µg/mL
- MPC (Escherichia coli [22]): 0.06 µg/mL
- MPC (Klebsiella pneumoniae [23]): 32 µg/mL
- MPC (Pseudomonas aeruginosa [40]): 8 µg/mL
- MIC (Escherichia coli [24]): 0.03 µg/mL (≈ 0.0713 µM)
- MIC (Escherichia coli [25]): 0.25 µg/mL (≈ 0.595 µM)
- MPC (Klebsiella pneumoniae [26]): 0.125 µg/mL
- MPC (Acinetobacter baumannii [41]): 4 µg/mL
- MPC (Escherichia coli [27]): 0.06 µg/mL
- MPC (Acinetobacter baumannii [42]): 1 µg/mL
- MIC (Klebsiella pneumoniae [28]): 0.06 µg/mL (≈ 0.143 µM)
- MPC (Escherichia coli [29]): 0.06 µg/mL
- MIC (Escherichia coli [30]): 0.03 µg/mL (≈ 0.0713 µM)
- MPC (Escherichia coli [31]): 0.06 µg/mL
- MPC (Escherichia coli [32]): 0.125 µg/mL
- MPC (Pseudomonas aeruginosa [43]): 4 µg/mL
- MPC (Escherichia coli [33]): 0.125 µg/mL
- MIC (Klebsiella pneumoniae [34]): 2 µg/mL (≈ 4.76 µM)
- MPC (Acinetobacter baumannii [44]): 4 µg/mL
- MPC (Acinetobacter baumannii [45]): 2 µg/mL
